Data as given in PubChem BioAssay AID623875 (Vanderbilt Specialized Chemistry Center, 2012).
Where “and” joins values, the source holds several entries; their conditions need not be identical. Identical values can stand only once.

What follows are compounds tested against Metabotropic glutamate receptor 4 (Rattus norvegicus) (UniProt P31423) (assay: rat mGlu4 positive allosteric modulators, SAR follow-up, thallium flux, HEK/GIRK cells (AID 623875)). Details: HEK/GIRK rat mGlu4, thallium flux fluorescence, PAM;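 active = compound whose average potency across repeat runs for boosting rat mGlu4 signalling is below 30 µM; inactive = the rest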.
Sequence of Metabotropic glutamate receptor 4 (Rattus norvegicus) (P31423 whole entry, looked up): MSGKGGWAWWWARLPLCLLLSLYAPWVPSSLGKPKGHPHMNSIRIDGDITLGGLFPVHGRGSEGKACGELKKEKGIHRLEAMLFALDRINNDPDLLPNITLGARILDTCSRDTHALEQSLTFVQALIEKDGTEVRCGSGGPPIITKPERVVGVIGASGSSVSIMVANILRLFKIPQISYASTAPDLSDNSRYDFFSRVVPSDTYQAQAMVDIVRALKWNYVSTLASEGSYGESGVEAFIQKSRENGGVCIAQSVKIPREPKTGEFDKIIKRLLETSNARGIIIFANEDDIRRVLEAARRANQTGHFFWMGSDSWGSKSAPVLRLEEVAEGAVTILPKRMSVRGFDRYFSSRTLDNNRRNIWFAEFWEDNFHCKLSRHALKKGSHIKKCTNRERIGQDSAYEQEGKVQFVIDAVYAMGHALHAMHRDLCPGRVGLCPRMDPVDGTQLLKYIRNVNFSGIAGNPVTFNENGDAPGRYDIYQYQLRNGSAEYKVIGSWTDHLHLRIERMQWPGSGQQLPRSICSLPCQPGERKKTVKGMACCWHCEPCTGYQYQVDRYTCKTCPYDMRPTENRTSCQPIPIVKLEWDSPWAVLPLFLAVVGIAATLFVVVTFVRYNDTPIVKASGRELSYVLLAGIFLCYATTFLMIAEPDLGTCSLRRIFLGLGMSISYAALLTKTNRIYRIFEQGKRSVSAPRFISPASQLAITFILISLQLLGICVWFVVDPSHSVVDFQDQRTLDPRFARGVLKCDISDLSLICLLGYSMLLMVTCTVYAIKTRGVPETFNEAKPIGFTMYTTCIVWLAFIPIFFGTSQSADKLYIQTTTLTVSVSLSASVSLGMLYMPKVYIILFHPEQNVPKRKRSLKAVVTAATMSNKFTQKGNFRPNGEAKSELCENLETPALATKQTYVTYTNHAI
Procedure, shortened: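 System: rat mGlu4 in HEK/GIRK/M4 cells; Dosing: 10-point concentration-response series, threefold dilution steps; Incubation: 1 h dye load, ~2.5 min compound pre-agonist; Technique: thallium flux through GIRK channels, FluoZin-2 AM fluorescence; Measure: baseline-normalized fluorescence slope 5–15 s post-addition, four-parameter logistic EC50.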

EC50, active:
O=C(Nc1ccc2cn[nH]c2c1)c1ccccn1 980 nM
FC(F)Oc1cccc(Nc2noc3cccnc23)c1 110 nM and 130 nM
O=C(Nc1ccc2c(c1)C(=O)NC2=O)c1ccccn1 2120 nM
Clc1cccc(Nc2ncnc3cccnc23)c1 2580 nM
COc1cc2nc(-c3ccccn3)[nH]c2cc1Cl 6330 nM
Clc1ccc2nc(-c3ccccn3)[nH]c2c1 1020 nM
CC(C)N(C(=O)c1ccccn1)c1cccc(Cl)c1 10300 nM
O=C(Nc1cccc(Cl)c1)c1ccccn1 330 nM
COc1cc(Nc2noc3cccnc23)ccc1Cl 1190 nM
Fc1cccc(Nc2noc3cccnc23)c1 530 nM
Clc1cccc(Nc2noc3cccnc23)c1 70 nM and 80 nM
